Assay [1] deals with BaF3. Briefly: Antiproliferative activity against mouse BaF3 cells transfected with TEL-fused FLT3 assessed as cell growth inhibition incubated for 72 hrs by CCK-8 assay. The class given is functional. An outline of the steps:
(§1)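 Kinase-transformed isogenic BaF3 lines grown in RPMI 1640 with 10% FBS, 2% L-glutamine and pen/strep at 37 °C, 5% CO2. Seeded at 1500-3000 cells/well and treated with a compound concentration series for 72 h. Viability read by CCK8 absorbance at 450 nm.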

For assay [2], the system named is BaF3. In words: Antiproliferative activity against mouse BaF3 cells transfected with TEL fused FLT3 K663Q mutant assessed as cell growth inhibition incubated for 72 hrs by CCK-8 assay. The format is functional. An outline of the steps: as §1
The subject of assay [3] is BaF3. In words: Antiproliferative activity against mouse BaF3 cells transfected with TEL fused FLT3 Y842R mutant assessed as cell growth inhibition incubated for 72 hrs by CCK-8 assay. The class given is functional. An outline of the steps:
as §1

In assay [4] the target is Platelet-derived growth factor receptor beta (Homo sapiens, UniProt P09619). In words: Inhibition of PDGFRbeta (unknown origin) assessed as residual activity at 1 uM preincubated for 60 mins followed by ATP addition and measured after 1 hr by ADP-Glo assay relative to control. Conditions: time 2.0 hrs.
In assay [5] the target is Mast/stem cell growth factor receptor Kit (Homo sapiens, UniProt P10721). Briefly: Inhibition of KIT (unknown origin) preincubated for 60 mins followed by ATP addition and measured after 1 hr by ADP-Glo assay. An outline of the steps: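 ADP-Glo luminescence assay. Kinase was preincubated with compound for 60 min at room temperature, then ATP/substrate was added and the reaction ran 1 h at 37 °C. ADP-Glo reagent was added for 40 min, then detection reagent for 30 min, and luminescence was read. Enzyme and ATP per target: KIT 20 ng/µL, 50 µM ATP; PDGFRα 2.5 ng/µL, 25 µM ATP; PDGFRβ 1.25 ng/µL, 25 µM ATP. IC50 was taken from the dose-response fit.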

Assay [6] addresses Mitogen-activated protein kinase kinase kinase kinase 1 (Homo sapiens, UniProt Q92918). In words: Inhibition of HPK1 (unknown origin) preincubated for 60 mins followed by ATP addition and measured after 1 hr by ADP-Glo assay.
Assay [7] deals with BaF3. Briefly: Antiproliferative activity against mouse BaF3 cells transfected with TEL fused PDGFRbeta assessed as cell growth inhibition incubated for 72 hrs by CCK-8 assay. The format is functional. An outline of the steps:
as §1
Background: Tetrazolium assays rely on reduction of a dye to a coloured formazan, in cell work by metabolically active cells.

For assay [8], the system named is MOLM-13. In words: Inhibition of ERK phosphorylation at Thr202/Tyr204 residues in human MOLM-13 cells harboring FLT3-ITD mutant incubated for 4 hrs by Western blot analysis. The class given is cell-based. Conditions: dose 0.01-3 µM. An outline of the steps:
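Cells were exposed to the compound at a series of concentrations for 4 h, and whole-cell lysates were analysed by Western blot. MV4-11 cells were grown in IMDM with 10% FBS. MOLM13 and MOLM14 cells were grown in RPMI 1640 with 10% FBS. All cultures were kept at 37 °C with 5% CO2.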
In general terms: A western blot detects proteins with antibodies after separation by electrophoresis.

In assay [9] the test system is OCI-AML2. Briefly: cells. The format is functional. Conditions: Homo sapiens, time 72 hrs.
Assay [10] can be described thus: cells. The format is functional. Conditions: Homo sapiens, AML3; time 72 hrs.

pIC50: −log10 of the molar value.

Sequence of Mast/stem cell growth factor receptor Kit (P10721 whole entry): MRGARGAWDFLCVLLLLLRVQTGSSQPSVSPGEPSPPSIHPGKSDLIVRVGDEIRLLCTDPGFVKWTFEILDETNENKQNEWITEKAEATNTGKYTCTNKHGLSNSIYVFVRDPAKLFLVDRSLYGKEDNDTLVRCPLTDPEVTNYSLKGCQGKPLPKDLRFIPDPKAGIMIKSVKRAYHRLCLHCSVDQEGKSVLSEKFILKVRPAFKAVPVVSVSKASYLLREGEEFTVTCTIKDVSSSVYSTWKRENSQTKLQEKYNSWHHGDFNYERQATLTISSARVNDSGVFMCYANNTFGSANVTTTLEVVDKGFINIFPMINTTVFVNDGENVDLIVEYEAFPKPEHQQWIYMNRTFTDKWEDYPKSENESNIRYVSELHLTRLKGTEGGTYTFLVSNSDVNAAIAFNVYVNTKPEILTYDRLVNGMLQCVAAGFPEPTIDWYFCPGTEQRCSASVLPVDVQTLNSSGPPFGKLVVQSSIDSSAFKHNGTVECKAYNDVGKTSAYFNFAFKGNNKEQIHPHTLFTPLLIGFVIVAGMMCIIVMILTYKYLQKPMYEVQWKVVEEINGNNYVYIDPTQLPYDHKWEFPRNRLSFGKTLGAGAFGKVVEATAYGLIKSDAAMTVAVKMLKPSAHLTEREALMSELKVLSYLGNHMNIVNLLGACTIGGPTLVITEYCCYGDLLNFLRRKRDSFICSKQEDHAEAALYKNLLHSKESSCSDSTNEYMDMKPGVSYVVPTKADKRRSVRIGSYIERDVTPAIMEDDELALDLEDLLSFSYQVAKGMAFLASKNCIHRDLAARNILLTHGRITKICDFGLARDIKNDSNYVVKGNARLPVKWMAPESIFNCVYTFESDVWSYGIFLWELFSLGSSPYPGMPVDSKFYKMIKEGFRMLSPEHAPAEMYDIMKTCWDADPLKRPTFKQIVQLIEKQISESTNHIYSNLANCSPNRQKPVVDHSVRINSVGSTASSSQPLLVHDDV
Sequence of Platelet-derived growth factor receptor beta (P09619 whole entry): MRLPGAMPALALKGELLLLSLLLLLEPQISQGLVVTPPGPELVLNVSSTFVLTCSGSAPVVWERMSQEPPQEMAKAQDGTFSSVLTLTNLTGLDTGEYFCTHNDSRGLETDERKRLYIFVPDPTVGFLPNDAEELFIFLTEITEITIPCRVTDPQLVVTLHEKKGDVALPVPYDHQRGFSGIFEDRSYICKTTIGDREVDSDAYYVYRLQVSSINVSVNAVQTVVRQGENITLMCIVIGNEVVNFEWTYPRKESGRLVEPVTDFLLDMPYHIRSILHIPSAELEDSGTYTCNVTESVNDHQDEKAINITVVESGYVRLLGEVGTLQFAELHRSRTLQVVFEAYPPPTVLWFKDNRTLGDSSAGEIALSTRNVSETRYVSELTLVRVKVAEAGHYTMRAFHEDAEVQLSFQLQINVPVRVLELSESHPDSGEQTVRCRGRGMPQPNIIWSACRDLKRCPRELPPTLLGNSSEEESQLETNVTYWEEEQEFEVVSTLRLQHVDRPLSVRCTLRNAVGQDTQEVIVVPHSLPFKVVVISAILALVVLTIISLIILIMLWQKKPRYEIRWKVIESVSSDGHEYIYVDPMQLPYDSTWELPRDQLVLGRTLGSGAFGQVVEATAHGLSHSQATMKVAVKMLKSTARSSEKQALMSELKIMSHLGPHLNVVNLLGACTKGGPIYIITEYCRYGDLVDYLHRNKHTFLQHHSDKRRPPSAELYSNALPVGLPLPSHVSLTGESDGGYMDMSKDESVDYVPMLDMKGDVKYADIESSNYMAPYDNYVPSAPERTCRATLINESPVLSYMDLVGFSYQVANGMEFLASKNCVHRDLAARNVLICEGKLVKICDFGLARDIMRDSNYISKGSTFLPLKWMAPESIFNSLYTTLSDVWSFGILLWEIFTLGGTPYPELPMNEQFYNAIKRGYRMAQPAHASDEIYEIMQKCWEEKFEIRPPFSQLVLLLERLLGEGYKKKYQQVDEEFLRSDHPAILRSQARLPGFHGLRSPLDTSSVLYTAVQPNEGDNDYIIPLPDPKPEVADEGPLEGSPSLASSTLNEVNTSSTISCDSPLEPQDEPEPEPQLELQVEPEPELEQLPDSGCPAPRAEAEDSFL
Sequence of Mitogen-activated protein kinase kinase kinase kinase 1 (Q92918 whole entry, the tested form may be a part): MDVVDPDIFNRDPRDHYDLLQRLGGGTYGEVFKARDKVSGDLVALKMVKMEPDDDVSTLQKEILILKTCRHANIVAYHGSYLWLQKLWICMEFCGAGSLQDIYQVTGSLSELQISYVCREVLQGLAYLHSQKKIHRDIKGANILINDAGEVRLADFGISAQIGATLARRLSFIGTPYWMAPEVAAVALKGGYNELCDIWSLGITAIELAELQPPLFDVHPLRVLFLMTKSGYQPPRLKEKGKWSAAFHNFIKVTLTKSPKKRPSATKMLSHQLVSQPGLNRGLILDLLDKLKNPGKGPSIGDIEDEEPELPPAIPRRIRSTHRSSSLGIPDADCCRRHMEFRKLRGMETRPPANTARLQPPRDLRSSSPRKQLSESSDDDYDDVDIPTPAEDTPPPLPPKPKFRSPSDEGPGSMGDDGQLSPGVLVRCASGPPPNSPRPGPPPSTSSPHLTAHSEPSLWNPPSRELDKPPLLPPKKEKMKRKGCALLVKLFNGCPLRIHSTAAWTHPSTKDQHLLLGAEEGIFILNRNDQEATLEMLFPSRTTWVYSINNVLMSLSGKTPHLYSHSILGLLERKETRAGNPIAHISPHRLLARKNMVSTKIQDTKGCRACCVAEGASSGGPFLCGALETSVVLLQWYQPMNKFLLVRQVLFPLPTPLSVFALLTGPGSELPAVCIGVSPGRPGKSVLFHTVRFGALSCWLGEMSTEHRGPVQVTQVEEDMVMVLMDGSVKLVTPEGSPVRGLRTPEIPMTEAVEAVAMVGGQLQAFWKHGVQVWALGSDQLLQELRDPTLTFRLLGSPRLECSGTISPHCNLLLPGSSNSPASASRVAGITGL

On to `CC(=O)Nc1cc(Oc2ccc(NC(=O)Cc3ccccc3C(F)(F)F)cc2)ncn1`, for which the GI50 (in general, the concentration giving 50% growth inhibition) was 0.249 µM in [1]; 9.4 µM in assay [2]; more than 10 µM in [3]; 0.04 µM in [7]; more than 10 µM in assay [9]; more than 10 µM in [10]. Besides, the Activity in assay [4] amounted to 0.15%. Moreover, the results for the pIC50 in [5] and in assay [6] were 6.17 and less than 5.00, respectively. For the same compound, the inhibition entry in assay [8] is “Dose-Dependent Effect”.

These data come from ChEMBL document CHEMBL5260841, “Discovery of N-(4-(6-Acetamidopyrimidin-4-yloxy)phenyl)-2-(2-(trifluoromethyl)phenyl)acetamide (CHMFL-FLT3-335) as a Potent FMS-like Tyrosine Kinase 3 Internal Tandem Duplication (FLT3-ITD) Mutant Selective Inhibitor for Acute Myeloid Leukemia” (J Med Chem, 2019).
